Assays:
[1] = Compound levels in rat plasma and CSF; assay type: in vivo; conditions: plasma, po
Summary of the method: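 Adult male Wistar rats (200–220 g) were given a single oral dose of 0.2, 0.6 or 2 mg/kg in 0.5% Natrosol with 0.01% Tween-80 (n = 8 per group). At 90 min, under s.c. inactin/ketavet anaesthesia, blood and cisterna magna CSF were taken. Plasma was stored at −20°C and CSF at −70°C. Drug was measured by HPLC-MS/MS, and CSF/plasma ratio was derived.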

human GlyT2 = target: T1, human GlyT2 (Homo sapiens, UniProt Q9Y345); test: Inhibition of [3H]-glycine uptake in HEK cells overexpressing human GlyT2; assay type: cell-based
T1 sequence (Q9Y345 1-797): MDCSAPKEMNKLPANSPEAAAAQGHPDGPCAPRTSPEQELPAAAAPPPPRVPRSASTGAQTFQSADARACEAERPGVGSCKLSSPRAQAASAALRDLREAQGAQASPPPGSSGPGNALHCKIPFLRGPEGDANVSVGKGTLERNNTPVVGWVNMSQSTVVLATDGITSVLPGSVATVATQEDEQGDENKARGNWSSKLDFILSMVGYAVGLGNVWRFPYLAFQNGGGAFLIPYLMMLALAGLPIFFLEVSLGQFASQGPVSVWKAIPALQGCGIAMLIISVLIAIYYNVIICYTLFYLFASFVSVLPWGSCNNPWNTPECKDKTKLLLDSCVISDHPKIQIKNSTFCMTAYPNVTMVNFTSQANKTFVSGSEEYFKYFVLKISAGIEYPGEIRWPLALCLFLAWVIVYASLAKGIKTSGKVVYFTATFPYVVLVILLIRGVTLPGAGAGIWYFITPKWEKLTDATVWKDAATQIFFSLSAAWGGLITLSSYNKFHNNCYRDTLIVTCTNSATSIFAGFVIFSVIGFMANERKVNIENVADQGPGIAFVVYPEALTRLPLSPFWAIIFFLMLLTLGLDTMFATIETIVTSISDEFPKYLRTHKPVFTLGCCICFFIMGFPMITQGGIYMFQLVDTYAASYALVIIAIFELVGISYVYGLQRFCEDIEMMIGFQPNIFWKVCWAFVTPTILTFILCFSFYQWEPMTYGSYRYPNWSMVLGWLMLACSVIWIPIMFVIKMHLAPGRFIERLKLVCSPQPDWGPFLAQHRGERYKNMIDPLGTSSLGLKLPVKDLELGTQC
Summary of the method: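 HEK cells overexpressing human GlyT2 were grown on scintillating microplates and incubated 20 min with inhibitor at 0.9–3000 nM in HBSS containing 5 mM alanine. Uptake was started with 250 nM [3H]glycine (0.0125 mCi/mL), and counting ran immediately over 57 min. IC50 came from a four-parameter log(inhibitor)-response fit.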

[2] = previously observed; cited from earlier work
[3] = tested on: glycine levels in the rat cerebrospinal fluid (CSF); test: Glycine in rat CSF after single oral dose; assay type: in vivo; conditions: 90 min
Summary of the method: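 Male Wistar rats were acclimatised 1 h in the test room, then dosed orally once with vehicle (0.5% Natrosol, 0.01% Tween-80) or 0.2, 0.6 or 2 mg/kg (n = 8 each). After 90 min, CSF was drawn by cisterna magna puncture under anaesthesia and frozen at −70°C. Glycine was quantified by LC-MS/MS. Data are mean ± SEM, compared with vehicle by one-way ANOVA with Dunnett's test.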

## C[C@@H](Oc1ccc(S(C)(=O)=O)cc1C(=O)N1C[C@@H]2C[C@]2(c2cc(C(F)(F)F)on2)C1)C(F)(F)F [BI 425809]
[1]; 0.2 mg/kg
  concentration at 90 min: 79 nM
[1]; 0.6 mg/kg
  concentration at 90 min: 217 nM
[1]; 2 mg/kg
  concentration at 90 min: 723 nM
Human GlyT2
  IC50: > 10 µM
[2]
  Attainment of steady state after administration: ≤ 8 days
  Half-life: ~ 40 hours
[3]; 0.2 mg/kg single oral dose, not significant
  Increase of glycine CSF levels relative to vehicle: 30%
[3]; 0.6 mg/kg single oral dose, P < 0.05
  Increase of glycine CSF levels relative to vehicle: 61%
[3]; 2 mg/kg single oral dose, P < 0.01
  Increase of glycine CSF levels relative to vehicle: 78%

From article PMC6226115 (Clinical and Translational Science, 2018)
